# Results taken from PubChem BioAssay.
# Calls of active or inactive are those of the source.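 How the source made its calls, unless noted: active means viability at or under a set limit in both replicates, limit being median viability minus 3 SD (cut at about 48% in these data, passing the limit was not always enough); inconclusive means at or under the limit in just one replicate; inactive means at or above the limit in both replicates.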
# Legend:
# [1] = HUVEC growth inhibition – cell-based, human, primary screen (AID 575;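 active means viability at or below 30% in both replicate assays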;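 further: 100% = median of untreated cell wells with 0.1% DMSO on each plate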); settings: HUVEC proliferation, CellTiter-Glo luminescence, 72 h; at 10 µM; stronger effect = lower value
# In short: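 Test system: HUVEC primary cells. Quantity: 1250 endothelial cells in each well. Dosing: single-point 10 µM, DMSO 0.1% final. Incubation: 72 h treatment at 37 °C. Measured by: CTG luminescence. Control set: DMSO cell controls and MePR drug controls. Plate: collagen-coated 384-well format.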
# [2] = growth inhibitors of H69AR lung tumor, primary screen, human, duplicate replicates (AID 580); settings: H69AR lung tumor cells viability, ATP luminescence, 72 h; at 10 µM; stronger effect = lower value;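 further: 100% = mean luminescence of untreated wells and 0% = no signal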
# [3] = reversal of MRP1-mediated doxorubicin resistance, pilot screen, H69AR cells, doxorubicin co-treatment (AID 601;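 active means viability loss from added drug above about 55%, and viability with drug at most 40%, in both replicates, limit read from the data, passing the limit was not always enough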); settings: CellTiter-Glo, 72 h, at 10 µM; for differential viability (reversal): stronger effect = higher value
# [4] = 384-well plate pilot, post-Golgi transport modulator project, inhibition of yeast transport mutant growth (AID 636; in the data active means inhibition above about 31%); settings: absorbance 615 nm, about 18 h, stronger effect = higher value
# [5] = growth suppression of yeast trafficking mutant, preliminary HTS, modulators of trafficking downstream of Golgi apparatus project, 1536-format plate, OD 615 nm (AID 637; in the data active means inhibition above about 30%); settings: yeast transport mutant growth, absorbance 615 nm, 18 h; stronger effect = higher value
# [6] = H69AR cells + 2 uM doxorubicin, measured here: viability with 2 uM doxorubicin, stronger effect = lower value
# [7] = H69AR cells, compound alone cytotoxicity
SMILES,viability [1],viability [2],differential viability (reversal) ([3]; H69AR cells + 2 uM doxorubicin),"viability [3, 6] [%]","viability [3, 7] [%]",inhibition [4],inhibition [5]
O=C(CCC(=O)N1CCN(S(=O)(=O)c2ccccc2)CC1)c1cccs1,102% (inactive),90.9% (inactive),4.42% (inactive),86.5,90.9,-5.32% (inactive),-3.33% (inactive)
O=S1(=O)C=C(Sc2nnc(-c3ccccc3)o2)c2ccccc21,42.9% (inactive),1.65% (active),0.375% (inactive),1.27,1.65,57% (active),95.8% (active)
O=c1c2ccc(-c3nnc4n3-c3ccccc3SC4)cc2nc2n1CCCCC2,94.9% (inactive),94.4% (inactive),8.88% (inactive),85.5,94.4,-5.33% (inactive),6.83% (inactive)
Cc1ccc(C)c(C(=O)NC2CC(C)(C)NC(C)(C)C2)c1,98.5% (inactive),86.7% (inactive),-0.525% (inactive),87.3,86.7,-5.71% (inactive),-6.98% (inactive)
Cc1ccc(NC(=O)c2ccco2)cc1NC(=O)CSc1nnc(-c2cccs2)n1C,112% (inactive),99.8% (inactive),23.4% (inactive),76.4,99.8,-6.13% (inactive),2.38% (inactive)
CCn1c(Cc2ccccc2)nnc1SCC(=O)Nc1ccc(N2CCOCC2)c(Cl)c1,101% (inactive),93.8% (inactive),-8.62% (inactive),102,93.8,-4.67% (inactive),3.02% (inactive)
CCCN(CCC)CCCNS(=O)(=O)c1ccc2c(c1)oc(=O)n2C,92.2% (inactive),94.7% (inactive),0.825% (inactive),93.8,94.7,-4.4% (inactive),-4.44% (inactive)
CCOc1ccccc1OCCn1nnc2ccccc21,101% (inactive),98.7% (inactive),18.4% (inactive),80.3,98.7,-5.73% (inactive),5.24% (inactive)
Cc1ccc(S(=O)(=O)N(C)CC(=O)NC2CCCC2)cc1,118% (inactive),102% (inactive),17.5% (inactive),84.9,102,-2.63% (inactive),0.95% (inactive)
O=C(NCc1nc2ccccc2[nH]1)c1ccco1,106% (inactive),90.7% (inactive),7.09% (inactive),83.7,90.7,-4.13% (inactive),-1.9% (inactive)
O=C(O)C1C2CCC(O2)C1C(=O)Nc1cccc(F)c1 (stereo not given),80.9% (inactive),90.8% (inactive),10.3% (inactive),80.5,90.8,-4.74% (inactive),3.02% (inactive)
Cc1ccc(C)c(SCC(=O)Nc2nnc(-c3ccccc3)o2)c1,48.4% (inactive),74.9% (inactive),-0.675% (inactive),75.6,74.9,-3.64% (inactive),-1.27% (inactive)
O=c1cc(CSc2nnnn2-c2ccccc2)nc2scc(-c3ccccc3)n12,92% (inactive),101% (inactive),6.61% (inactive),93.9,101,0.13% (inactive),-7.62% (inactive)
COC(=O)C1(C(=O)OC)Sc2ccccc2C1=O,87.2% (inactive),101% (inactive),10.6% (inactive),90.8,101,-3.9% (inactive),3.33% (inactive)
O=C(c1ccco1)N1CCN(C(=O)c2ccc(Cn3cc(Br)cn3)o2)CC1,91% (inactive),79.7% (inactive),-12.7% (inactive),92.4,79.7,-2.11% (inactive),2.86% (inactive)
CC(=O)N1CCN(S(=O)(=O)c2ccc(S(=O)(=O)NCC(C)C)cc2)CC1,111% (inactive),88.5% (inactive),2.16% (inactive),86.4,88.5,-5.73% (inactive),0.16% (inactive)
C=CCC(Nc1ccco1)c1ccccc1 (stereo not given),95.8% (inactive),102% (inactive),14.1% (inactive),87.8,102,-3.55% (inactive),-0.32% (inactive)
CC1(c2ccncc2)Nc2ccccc2-c2nc3ccccc3n21 (stereo not given),92.4% (inactive),99.2% (inactive),-2.33% (inactive),101,99.2,-1.45% (inactive),-0.95% (inactive)
Cc1nn(-c2ccccc2)c(Cl)c1C1C(C#N)=C(N)OC2=C1C(=O)CC(C)(C)C2 (stereo not given),49.1% (inactive),12.2% (active),-72.2% (inactive),84.4,12.2,-4.68% (inactive),-4.29% (inactive)
O=C(Nc1ccc2c(c1)OCO2)c1cccc(Cl)c1,71.4% (inactive),104% (inactive),13.2% (inactive),90.3,104,-3.87% (inactive),16.8% (inactive)

SMILES,viability [1],viability [2],differential viability (reversal) ([3]; H69AR cells + 2 uM doxorubicin),"viability [3, 6] [%]","viability [3, 7] [%]",inhibition [4],inhibition [5]
CCN1C(=O)/C(=C/N2CCc3ccccc32)SC1=S,98.3% (inactive),58.5% (inactive),-3.35% (inactive),61.9,58.5,-2.63% (inactive),0.95% (inactive)
CSc1nc2ccc(S(=O)(=O)N3CCOCC3)cc2s1,101% (inactive),89.9% (inactive),-4.54% (inactive),94.4,89.9,-6.53% (inactive),2.06% (inactive)
O=C(O)C1CC(=O)N(c2ccc(OCc3c(F)cccc3Cl)cc2)C1 (stereo not given),105% (inactive),105% (inactive),4.8% (inactive),101,105,-0.52% (inactive),-1.9% (inactive)
CSc1cccc(NC(=O)CN(C)S(=O)(=O)c2ccccc2)c1,74.9% (inactive),95.1% (inactive),15.1% (inactive),80,95.1,-4.93% (inactive),1.27% (inactive)
CCc1c(C)nc(N2CCN(Cc3ccccc3)CC2)[nH]c1=O,115% (inactive),103% (inactive),18.8% (inactive),84.6,103,-0.53% (inactive),0.32% (inactive)
c1ccc(-c2nc3nonc3c3nc4ccccc4n23)cc1,93.8% (inactive),88.8% (inactive),-1.96% (inactive),90.8,88.8,-6.27% (inactive),1.9% (inactive)
Cc1ccc(NC(=O)C2CCCNC2=O)nc1 (stereo not given),106% (inactive),97.8% (inactive),3.79% (inactive),94,97.8,-0.13% (inactive),-2.7% (inactive)
Cc1cc(C)c(OCC(=O)Nc2cccc(O)c2)cc1C,78.2% (inactive),101% (inactive),3.2% (inactive),97.7,101,-5.07% (inactive),3.97% (inactive)
O=C1CCCc2c1nn(-c1ccccc1)[n+]2[O-],110% (inactive),98.1% (inactive),1.57% (inactive),96.5,98.1,-5.33% (inactive),-5.4% (inactive)
O=C(CN1C(=O)COc2ccccc21)NCCCN1CCN(Cc2ccccc2)CC1,98.5% (inactive),87.3% (inactive),2.35% (inactive),85,87.3,3.51% (inactive),22.4% (inactive)
Cc1ccccc1NC(=O)c1ccccc1,103% (inactive),99.6% (inactive),11.8% (inactive),87.8,99.6,-5.92% (inactive),2.7% (inactive)
CCOCCCNC(=O)c1ccc2c(c1)ncn2C1CCCC1,91% (inactive),95.8% (inactive),7.26% (inactive),88.5,95.8,2.24% (inactive),-3.81% (inactive)
COc1ccc(CCNC(=O)C2CCCN(c3nn4c(=O)cc(C)nc4s3)C2)cc1OC (stereo not given),78.6% (inactive),86.4% (inactive),-4.58% (inactive),91,86.4,-6.8% (inactive),3.65% (inactive)
COCC(C)NC(=O)CCS(=O)(=O)c1nc(-c2ccc(OC)cc2)cc(C(F)(F)F)n1 (stereo not given),8.82% (active),23.7% (active),-11.7% (inactive),35.3,23.7,-7.87% (inactive),-0.63% (inactive)
Cc1ccc(CC23CN4CCN(CC(C4)C2O)C3)c(C)c1 (stereo not given),109% (inactive),94.6% (inactive),8.52% (inactive),86.1,94.6,-2.37% (inactive),3.02% (inactive)
CC(=O)c1ccc(NC(=O)CSc2nnc(-c3ccoc3C)n2Cc2ccccc2)cc1,80.3% (inactive),93.5% (inactive),3.91% (inactive),89.6,93.5,-2.27% (inactive),-8.57% (inactive)
CCCN(CCC)CCNS(=O)(=O)c1ccc2c(c1)oc(=O)n2C,97.1% (inactive),105% (inactive),12.9% (inactive),92.5,105,-2.27% (inactive),-2.06% (inactive)
O=C(C1CCN(S(=O)(=O)c2ccc(-n3cnnn3)cc2)CC1)N1CCN(c2ccccc2)CC1,103% (inactive),94.5% (inactive),2.88% (inactive),91.6,94.5,-1.43% (inactive),0.48% (inactive)
O=C(Nc1ccc2c(c1)C(=O)N(C1CCCCC1)C2=O)C1CCCO1 (stereo not given),90.8% (inactive),90.9% (inactive),-1.69% (inactive),92.6,90.9,-3.33% (inactive),-0.63% (inactive)
CCC(=O)n1nc(-c2ccco2)nc1N,113% (inactive),110% (inactive),11.3% (inactive),98.2,110,0.53% (inactive),5.4% (inactive)
